This is an account of results in ChEMBL document CHEMBL3525926, “CYP2C9-mediated metabolic activation of losartan detected by a highly sensitive cell-based screening assay” (Drug Metab Dispos, 2011).

What all share (format): ADME, cell-based
Conditions in all cases: hepg2, 24 h

Data set [1] concerns the target T1, Cytochrome P450 2C9 (Homo sapiens, UniProt P11712). Put plainly: Metabolic activation assessed as CYP2C9 activation-induced cytotoxicity in human HepG2 cells transfected with human AdCYP2C9 at MOI 10 for 2 days in presence of siNrf2 at 50 to 200 uM after 24 hrs by WST-8 assay. The gist of the method: (§1)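 HepG2 cells reverse-transfected with 10 nM siNrf2 at seeding (1.0×10^4 cells/well), incubated 24 h, then infected with CYP2C9-expressing adenovirus (AdGFP as control) at MOI 10 for 2 days in 5% FBS medium. Drugs added for 24 h. Viability read by WST-8 (absorbance 450 nm) or CellTiter-Glo ATP luminescence. Expressed as % of untreated cells; means ± S.D., n = 3; two-tailed t test versus AdGFP cells.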
In general terms: Tetrazolium assays rely on reduction of a dye to a coloured formazan, in cell work by metabolically active cells.

In data set [2] the target is T1, Cytochrome P450 2C9. Description: Metabolic activation assessed as CYP2C9 activation-induced cytotoxicity in human HepG2 cells transfected with human AdCYP2C9 at MOI 10 for 2 days in presence of siNrf2 at 25 to 100 uM after 24 hrs by WST-8 assay.
The target in data set [3] is T1, Cytochrome P450 2C9. Description: Metabolic activation assessed as CYP2C9 activation-induced cytotoxicity in human HepG2 cells transfected with human AdCYP2C9 at MOI 10 for 2 days in presence of siScramble at 25 to 100 uM after 24 hrs by ATP assay. The gist of the method: (§2)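 HepG2 cells reverse-transfected with 10 nM scrambled control siRNA at seeding (1.0×10^4 cells/well), then after 24 h infected with CYP2C9-expressing adenovirus (AdGFP control) at MOI 10 for 2 days. Drugs added for 24 h. Viability by CellTiter-Glo ATP luminescence, as % of untreated cells; means ± S.D., n = 3; two-tailed t test versus AdGFP cells.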

The target in data set [4] is T1, Cytochrome P450 2C9. Put plainly: Metabolic activation assessed as CYP2C9 activation-induced cytotoxicity in human HepG2 cells transfected with human AdCYP2C9 at MOI 10 for 2 days in presence of siNrf2 at 50 to 200 uM after 24 hrs by ATP assay. An outline of the steps:
as §1

Data set [5] addresses T1, Cytochrome P450 2C9. Put plainly: Metabolic activation assessed as CYP2C9 activation-induced cytotoxicity in human HepG2 cells transfected with human AdCYP2C9 at MOI 10 for 2 days in presence of siScramble at 50 to 200 uM after 24 hrs by ATP assay. The gist of the method: as §2
For data set [6], the target named is T1, Cytochrome P450 2C9. Description: Metabolic activation assessed as CYP2C9 activation-induced cytotoxicity in human HepG2 cells transfected with human AdCYP2C9 at MOI 10 for 2 days in presence of siNrf2 at 100 to 200 uM after 24 hrs by WST-8 assay. The gist of the method:
as §1

Data set [7] addresses T1, Cytochrome P450 2C9. Description: Metabolic activation assessed as CYP2C9 activation-induced cytotoxicity in human HepG2 cells transfected with human AdCYP2C9 at MOI 10 for 2 days in presence of siNrf2 at 25 to 75 uM after 24 hrs by WST-8 assay. An outline of the steps:
as §1

The target in data set [8] is T1, Cytochrome P450 2C9. Put plainly: Metabolic activation assessed as CYP2C9 activation-induced cytotoxicity in human HepG2 cells transfected with human AdCYP2C9 at MOI 10 for 2 days in presence of siNrf2 at 100 uM after 24 hrs by WST-8 assay. An outline of the steps: as §1

SMILES strings stand for the structures.

T1 sequence (P11712 whole entry): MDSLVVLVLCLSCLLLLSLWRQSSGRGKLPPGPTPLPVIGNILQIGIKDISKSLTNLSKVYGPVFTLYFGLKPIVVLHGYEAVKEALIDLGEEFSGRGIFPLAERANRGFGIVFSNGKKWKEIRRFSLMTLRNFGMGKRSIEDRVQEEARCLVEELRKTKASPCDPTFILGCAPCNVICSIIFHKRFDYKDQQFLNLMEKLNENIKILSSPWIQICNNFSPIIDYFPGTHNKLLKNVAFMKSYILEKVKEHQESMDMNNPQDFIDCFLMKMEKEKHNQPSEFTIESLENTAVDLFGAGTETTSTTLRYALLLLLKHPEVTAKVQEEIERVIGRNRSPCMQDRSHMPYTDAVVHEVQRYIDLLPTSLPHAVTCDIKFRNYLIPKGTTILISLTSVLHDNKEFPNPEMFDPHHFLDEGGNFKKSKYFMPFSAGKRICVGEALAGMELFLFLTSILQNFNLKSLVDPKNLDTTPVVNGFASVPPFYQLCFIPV

As for `CCCC(CCC)C(=O)O` [VALPROIC ACID], on Cytochrome P450 2C9 [1], the Activity entry is recorded as “Non-toxic”. As for `Cc1ccc(-c2nc3ccc(C)cn3c2CC(=O)N(C)C)cc1` [ZOLPIDEM], the Activity result at Cytochrome P450 2C9 [2] was “Toxic”. For `CN(C/C=C/C#CC(C)(C)C)Cc1cccc2ccccc12` [TERBINAFINE], the Activity result at Cytochrome P450 2C9 [3] and at Cytochrome P450 2C9 [2] was “Toxic” throughout. Consider `CCCCc1nc(Cl)c(C(=O)O)n1Cc1ccc(-c2ccccc2-c2nn[nH]n2)cc1` [CARBOXYLIC ACID METABOLITE], for which the Activity entry on Cytochrome P450 2C9 [2] is given as “Non-toxic”. The same measure, in the same setting: the entry for `CCCCc1nc(Cl)c(C=O)n1Cc1ccc(-c2ccccc2-c2nn[nH]n2)cc1` is “Non-toxic”.

On to `O=C(O)COc1ccc(C(=O)c2cccs2)c(Cl)c1Cl` [TICRYNAFEN], for which the figures for the Activity result at Cytochrome P450 2C9 [4], on Cytochrome P450 2C9 [5] and at Cytochrome P450 2C9 [6] were “Toxic”, “Non-toxic” and “Toxic”, respectively.

Take `CC(C)C(=O)Nc1ccc([N+](=O)[O-])c(C(F)(F)F)c1` [FLUTAMIDE]: the Activity result at Cytochrome P450 2C9 [7] is listed as “Non-toxic”.

For the compound `CCCCc1ncc(/C=C(\Cc2cccs2)C(=O)O)n1Cc1ccc(C(=O)O)cc1` [EPROSARTAN], the Activity entry at Cytochrome P450 2C9 [2] was “Toxic”.

For `CCCCC1=NC2(CCCC2)C(=O)N1Cc1ccc(-c2ccccc2-c2nnn[nH]2)cc1` [IRBESARTAN], at Cytochrome P450 2C9 [2], the Activity entry is listed as “Toxic”.

In the case of `CC(C)n1c(/C=C/C(O)CC(O)CC(=O)O)c(-c2ccc(F)cc2)c2ccccc21` (stereo not drawn) [FLUVASTATIN], the results for the Activity result on Cytochrome P450 2C9 [8] and on Cytochrome P450 2C9 [1] were “Toxic” and “Non-toxic”, respectively. In the case of `CCCCC(=O)N(Cc1ccc(-c2ccccc2-c2nnn[nH]2)cc1)[C@H](C(=O)O)C(C)C` [VALSARTAN], the Activity entry on Cytochrome P450 2C9 [2] is listed as “Toxic”. Still for that read-out and setting: with `CCCc1nc2c(C)cc(-c3nc4ccccc4n3C)cc2n1Cc1ccc(-c2ccccc2C(=O)O)cc1` [TELMISARTAN] the entry was “Toxic”.

Consider `CCCCc1nc(Cl)c(CO)n1Cc1ccc(-c2ccccc2-c2nn[nH]n2)cc1` [LOSARTAN], for which the Activity result on Cytochrome P450 2C9 [3] is listed as “Non-toxic”; on Cytochrome P450 2C9 [2] it was “Toxic”.
